Among the data in ChEMBL document CHEMBL1127325, “Potent gastrin-releasing peptide (GRP) antagonists derived from GRP (19-27) with a C-terminal DPro psi [CH2NH]Phe-NH2 and N-terminal aromatic residues” (J Med Chem, 1994) are Activity and IC50 values, retold here.

Activity calls are given as the source filed them. The rule behind the calls is not given here. Where a SMILES comes first, the peptide text is derived from it. [ ]: non-standard residue; d: D form. The star is where a group is joined. dProψ(CH2NH)PheNH2 = NC(=O)[C@H](Cc1ccccc1)NC[C@H]1CCCN1*; Propanoyl(3-(4-MeO-Ph)) = COc1ccc(CCC(=O)*)cc1; X8 = COc1cc(CCC(=O)*)cc(OC)c1OC; X1 = CC(C)(C(=O)*)c1ccccc1

Assay [1] addresses Gastrin-releasing peptide receptor (Mus musculus) (UniProt P21729). In words: Inhibition of 6 nM bombesin induced [3H]thymidine incorporation measured in swiss 3T3 cells using a mitogenicity assay. It is filed as functional, cell-based. Summed up: (§1)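 Density-arrested quiescent Swiss 3T3 monolayers treated in triplicate with test peptide (generally log dilutions) plus 6 nM bombesin for 18 h, then pulsed 2 h with 0.5 µCi [3H]thymidine per well. Cells washed with cold PBS, fixed in methanol/acetic acid, solubilized, scintillation counted. IC50 ± SEM over replicate trials; na means no activity at 10^-4 M.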

Assay [2] in a line: The ability of the peptide to inhibit the binding of 10 pM [125I]gastrin releasing peptide to S-3T3 cell membrane was measured. The conditions noted are these: Mus musculus.
Assay [3] relates to NIH3T3. In words: The ability of the peptide to inhibit the binding of 50 pM [125I]gastrin releasing peptide to intact S-3T3 cells was measured. The conditions noted are these: Mus musculus. It is filed as cell-based. The procedure, abridged:
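Quiescent, density-arrested Swiss 3T3 monolayers (about 10^5 cells) in maintenance medium. Serially diluted peptides were added in triplicate with [125I]GRP and incubated 37 °C, 30 min. Monolayers were washed three times with chilled medium, solubilized with detergent and counted. IC50 reported ± SEM.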

In assay [4] the target is T1, Gastrin-releasing peptide receptor (Mus musculus, UniProt P21729). The assay can be described thus: Ability of peptide to inhibit binding of 10 pM [125I]gastrin releasing peptide to S-3T3 cell membrane. Format: cell-based. The procedure, abridged: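 Swiss 3T3 membranes (10 µg protein) incubated in triplicate with 10 pM [125I]GRP(1-27) in HEPES-KOH pH 6.8 (20 mM) with EGTA, MgCl2, BSA and protease inhibitors, 60 min at 37 °C with shaking. Terminated by filtration through PEI-pretreated GF/B filters, gamma counted. Nonspecific binding taken with 10 nM unlabeled GRP(1-27). IC50 for half-maximal inhibition of specific binding by Hill plot analysis.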

The target in assay [5] is T1, Gastrin-releasing peptide receptor. The assay can be described thus: The ability of the peptide to inhibit the binding of 50 pM [125I]gastrin releasing peptide to intact S-3T3 cells. It is filed as cell-based. Summed up:
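Serially diluted peptides overlaid in triplicate on quiescent Swiss 3T3 monolayers (about 10^5 cells) with 50 pM [125I]GRP in maintenance medium, 30 min at 37 °C. Monolayers washed three times with chilled medium, solubilized, radioactivity counted. IC50 values reported.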

The subject of assay [6] is NIH3T3. The assay can be described thus: Ability of the peptide to inhibit 6 nM bombesin induced [3H]thymidine incorporation was measured in swiss 3T3 cells using mitogenicity assay; na=Not active. It is filed as functional, cell-based. The conditions noted are these: Mus musculus. Summed up: as §1
(In general: Uptake of a labelled nucleoside into DNA is a usual measure of proliferation.)

Sequence of Gastrin-releasing peptide receptor (Mus musculus) (P21729 whole entry): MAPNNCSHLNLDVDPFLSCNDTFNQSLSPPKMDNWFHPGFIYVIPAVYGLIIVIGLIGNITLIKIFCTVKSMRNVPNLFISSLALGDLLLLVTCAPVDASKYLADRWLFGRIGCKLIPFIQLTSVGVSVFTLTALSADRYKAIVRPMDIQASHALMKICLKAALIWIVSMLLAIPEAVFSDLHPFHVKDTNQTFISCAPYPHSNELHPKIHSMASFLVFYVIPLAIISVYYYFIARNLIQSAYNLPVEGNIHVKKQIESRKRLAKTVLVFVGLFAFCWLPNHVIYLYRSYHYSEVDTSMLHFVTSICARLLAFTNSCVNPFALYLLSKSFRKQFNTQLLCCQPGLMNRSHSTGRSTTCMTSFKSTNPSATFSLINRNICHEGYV
T1 sequence (P21729 whole entry): as above

Regarding `COc1ccc(CCC(=O)N[C@@H](Cc2c[nH]cn2)C(=O)N[C@@H](Cc2c[nH]c3ccccc23)C(=O)N[C@@H](C)C(=O)N[C@H](C(=O)N[C@H](C)C(=O)N[C@@H](Cc2c[nH]cn2)C(=O)N2CCC[C@@H]2CN[C@@H](Cc2ccccc2)C(N)=O)C(C)C)cc1` ({Propanoyl(3-(4-MeO-Ph))}-HWAV[dA]H-{dProψ(CH2NH)PheNH2}), in assay [1], the Activity turned out to be 300 pM. Also, the IC50 (as a rule, the midpoint of a concentration-inhibition curve) in assay [2] came out at 0.47 nM; in assay [3], 10 nM.
With `CC(C)CC(NC(=O)[C@H](Cc1c[nH]cn1)NC(=O)C(C)NC(=O)[C@@H](NC(=O)C(C)NC(=O)[C@H](Cc1c[nH]c2ccccc12)NC(=O)[C@H](Cc1c[nH]cn1)NC(=O)CCc1ccccc1)C(C)C)C(O)CC(=O)N[C@@H](Cc1ccccc1)C(N)=O` (stereo in doubt), the 50% inhibitory concentration (IC50) in assay [4] turned out to be 73 nM; in assay [5] it was 0.1 nM. The compound further registered an Activity in assay [1] of 6000 pM.
In assay [1], `COc1cc(CCC(=O)N[C@@H](Cc2c[nH]cn2)C(=O)N[C@@H](Cc2c[nH]c3ccccc23)C(=O)N[C@@H](C)C(=O)N[C@H](C(=O)N[C@H](C)C(=O)N[C@@H](Cc2c[nH]cn2)C(=O)N2CCC[C@@H]2CN[C@@H](Cc2ccccc2)C(N)=O)C(C)C)cc(OC)c1OC` (X8-HWAV[dA]H-{dProψ(CH2NH)PheNH2}) registered an Activity of 300 pM. The half-maximal inhibitory concentration (IC50) in assay [2] was found to be 0.46 nM; in assay [3], 0.001 nM.
On to `CC(C)[C@H](NC(=O)[C@H](C)NC(=O)[C@H](Cc1c[nH]c2ccccc12)NC(=O)[C@H](Cc1c[nH]cn1)NC(=O)C1C[C@@H]1c1ccccc1)C(=O)N[C@H](C)C(=O)N[C@@H](Cc1c[nH]cn1)C(=O)N1CCC[C@@H]1CN[C@@H](Cc1ccccc1)C(N)=O` (stereo partly drawn), for which the IC50 was determined as 0.049 nM in assay [4] and 0.03 nM in assay [5]. The Activity in assay [1] was determined as 200 pM.
Regarding `CC(NC(=O)[C@H](Cc1c[nH]c2ccccc12)NC(=O)[C@H](Cc1c[nH]cn1)NC(=O)CCc1ccccc1)C(=O)N[C@H](C(=O)NC(C)C(=O)N[C@@H](Cc1c[nH]cn1)C(=O)N1CCC[C@@H]1C(O)CC(=O)N[C@@H](Cc1ccccc1)C(N)=O)C(C)C` (stereo in doubt), the values for the IC50 in assay [4] and in assay [5] were 140 nM and 60 nM, respectively. Also, the outcome in assay [6] was inactive.
Regarding `CC(C)[C@H](NC(=O)[C@H](C)NC(=O)[C@H](Cc1c[nH]c2ccccc12)NC(=O)[C@H](Cc1c[nH]cn1)NC(=O)C(C)(C)c1ccccc1)C(=O)N[C@H](C)C(=O)N[C@@H](Cc1c[nH]cn1)C(=O)N1CCC[C@@H]1CN[C@@H](Cc1ccccc1)C(N)=O` (X1-HWAV[dA]H-{dProψ(CH2NH)PheNH2}), the half-inhibitory concentration (IC50) was found to be 0.18 nM in assay [4] and 0.003 nM in assay [5]. The compound further displayed an Activity in assay [1] of 340 pM.
